The text below walks through data of ChEMBL document CHEMBL3392981, “Synthesis and pharmacological evaluation of dual acting ligands targeting the adenosine A2A and dopamine D2 receptors for the potential treatment of Parkinson's disease” (J Med Chem, 2015).

Data set [1] deals with T1, D(2) dopamine receptor (Homo sapiens, UniProt P14416). The data set can be described thus: Agonist activity at human dopamine D2L receptor expressed in CHO cell membranes incubated for 1 hr by [35S]GTPgammaS binding assay. Type of data set: functional. As to conditions: for pEC50: cho. (Binding of GTPγS marks nucleotide exchange on a G protein.)
T1 sequence (P14416 whole entry): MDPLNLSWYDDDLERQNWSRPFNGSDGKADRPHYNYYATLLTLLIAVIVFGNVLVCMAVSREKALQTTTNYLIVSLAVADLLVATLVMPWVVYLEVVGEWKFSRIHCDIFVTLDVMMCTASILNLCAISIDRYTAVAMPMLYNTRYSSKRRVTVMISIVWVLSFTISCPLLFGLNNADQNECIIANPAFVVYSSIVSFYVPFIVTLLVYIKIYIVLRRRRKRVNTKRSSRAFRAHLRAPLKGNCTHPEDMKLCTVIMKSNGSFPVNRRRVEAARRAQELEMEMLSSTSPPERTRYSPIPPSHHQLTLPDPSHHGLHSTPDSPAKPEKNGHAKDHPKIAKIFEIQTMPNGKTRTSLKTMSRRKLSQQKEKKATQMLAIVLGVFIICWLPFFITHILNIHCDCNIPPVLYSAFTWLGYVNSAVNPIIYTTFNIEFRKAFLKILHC
Another data set deals with Adenosine receptor A2a (Homo sapiens, UniProt P29274). The data set can be described thus: Inhibition of human adenosine A2A receptor expressed in FlpIn-CHO cells assessed as inhibition of NECA-induced cAMP accumulation incubated for 30 mins by fluorescence assay. The class given is functional, cell-based. (Changes in cAMP serve as a functional read-out for many G protein-coupled receptors.)
Chain of Adenosine receptor A2a (P29274 whole entry): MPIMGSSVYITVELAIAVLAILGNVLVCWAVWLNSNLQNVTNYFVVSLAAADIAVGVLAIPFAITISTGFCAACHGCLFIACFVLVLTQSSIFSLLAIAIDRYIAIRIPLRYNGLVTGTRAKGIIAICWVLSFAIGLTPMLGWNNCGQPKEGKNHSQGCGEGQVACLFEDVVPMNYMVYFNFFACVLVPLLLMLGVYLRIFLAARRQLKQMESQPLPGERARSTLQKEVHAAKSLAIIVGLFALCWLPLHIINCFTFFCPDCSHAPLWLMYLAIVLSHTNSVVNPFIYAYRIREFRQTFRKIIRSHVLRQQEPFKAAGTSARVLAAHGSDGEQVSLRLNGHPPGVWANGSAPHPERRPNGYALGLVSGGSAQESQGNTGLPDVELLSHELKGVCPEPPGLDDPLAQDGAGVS

The target of data set [2] is T1, D(2) dopamine receptor. The experiment in a line: Agonist activity at human dopamine D2L receptor expressed in CHO cell membranes incubated for 1 hr by [35S]GTPgammaS binding assay relative to 100 uM quinelorane. Type of data set: functional.
Data set [3] is described as follows: Fraction unbound in Wistar Han rat blood at 5 uM incubated for 4 hrs by dialysis and LC-MS/MS method. The class given is ADME, tissue-based. The gist of the method: (§1)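 Blood and brain tissue were taken from Wistar Han rat and tested in vitro. Percent fraction unbound was determined in each matrix (undiluted Fu). The brain:blood partition ratio (Kbb) was derived as an in vitro predictor of CNS penetration. Runs were in triplicate, and values are reported as mean ± SD.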

Data set [4] is described as follows: Fraction unbound in Wistar Han rat brain at 5 uM incubated for 4 hrs by dialysis and LC-MS/MS method. Type of data set: ADME, tissue-based. The gist of the method:
as §1

The nature of data set [5]: Blood-brain partition ratio in Wistar Han rat at 5 uM incubated for 4 hrs by dialysis and LC-MS/MS method. Type of data set: ADME, tissue-based. As to conditions: in vitro. Put shortly:
as §1

As usually defined, the EC50 is the concentration needed to bring the measured effect to its halfway point. For orientation: pEC50 means −log10 of the EC50, conventionally taken in molar units. By Emax is commonly meant the size of the effect at its maximum, as opposed to the concentration needed. A word on the fraction unbound: it is the share of the substance not bound to proteins or other matrix. Read a low fraction unbound as extensive binding.

Take `O=C(O)C(F)(F)F.O=C1Cc2c(CCN3CCCNCC3)cccc2N1`: on D(2) dopamine receptor [1], the EC50 was > 100000 nM and the negative-log EC50 (pEC50) is on record as < 4.

Take `COC(=O)CCCCCCCCCCCNC(=O)CCCOc1ccc(CCNc2nc(N)n3nc(-c4ccco4)nc3n2)cc1`: the IC50 on Adenosine receptor A2a (read-out: IC50) came out at 437 nM. Moreover, the IC50 at Adenosine receptor A2a (read-out: pIC50 (converted)) is 437 nM. Also, at D(2) dopamine receptor [1], the EC50 is > 100000 nM and the pEC50 is listed as < 4.

For `O=C1Cc2c(CCN3CCNCC3)cccc2N1`, at D(2) dopamine receptor [1], the EC50 is > 100000 nM and the negative logarithm of the EC50 (pEC50) was < 4.

Regarding `CC(C)(C)OC(=O)N1CCC(Nc2nc(N)n3nc(-c4ccco4)nc3n2)CC1`, the IC50 at Adenosine receptor A2a (read-out: IC50) and on Adenosine receptor A2a (read-out: pIC50 (converted)) was 1740 nM in each case.

As for `NC1CCN(CCc2cccc3c2CC(=O)N3)CC1`, on D(2) dopamine receptor [1], the EC50 is > 100000 nM and the pEC50 is recorded as < 4.

For the compound `Nc1nc(N2CCCN(CCc3cccc4c3CC(=O)N4)CC2)nc2nc(-c3ccco3)nn12.O=C(O)C(F)(F)F`, the IC50 on Adenosine receptor A2a (read-out: IC50) turned out to be 1480 nM. Besides, the IC50 at Adenosine receptor A2a (read-out: pIC50 (converted)) is 1480 nM. Further, on D(2) dopamine receptor [1], the EC50 is > 100000 nM and the pEC50 was < 4.

Turning to `CCCN(CCCNC(=O)CCCCCCCNC(=O)CCCOc1ccc(CCNc2nc(N)n3nc(-c4ccco4)nc3n2)cc1)CCc1cccc2c1CC(=O)N2`, the IC50 on Adenosine receptor A2a (read-out: IC50) is 41 nM; on Adenosine receptor A2a (read-out: pIC50 (converted)) it was 40.7 nM. Also, the EC50 at D(2) dopamine receptor [1] stood at 501 nM. Besides, the Emax on D(2) dopamine receptor [2] stood at 77%.

Regarding `CN(CCCNc1nc(N)n2nc(-c3ccco3)nc2n1)CCc1cccc2c1CC(=O)N2`, the IC50 at Adenosine receptor A2a (read-out: IC50) and at Adenosine receptor A2a (read-out: pIC50 (converted)) was 1120 nM throughout. In addition, on D(2) dopamine receptor [1], it took 389 nM to reach a half-maximal effect (EC50). At D(2) dopamine receptor [2], this compound showed a maximal effect (Emax) of 77%.

Turning to `CC(C)(C)OC(=O)N1CCN(CCc2cccc3c2CC(=O)N3)CC1`, at D(2) dopamine receptor [1], the EC50 is > 100000 nM and the pEC50 is recorded as < 4.

For the compound `CCCN(CCCNC(=O)CCCOc1ccc(CCNc2nc(N)n3nc(-c4ccco4)nc3n2)cc1)CCc1cccc2c1CC(=O)N2`, the IC50 on Adenosine receptor A2a (read-out: IC50) is 18 nM; on Adenosine receptor A2a (read-out: pIC50 (converted)), 18.2 nM. The same compound gave an EC50 on D(2) dopamine receptor [1] of 204 nM. Besides, on D(2) dopamine receptor [2], the Emax was determined as 95%.

`CCCN(CCCNC(=O)CCCCCCCCCCCNC(=O)CCCOc1ccc(CCNc2nc(N)n3nc(-c4ccco4)nc3n2)cc1)CCc1cccc2c1CC(=O)N2`: the IC50 at Adenosine receptor A2a (read-out: IC50) and at Adenosine receptor A2a (read-out: pIC50 (converted)) was 1070 nM throughout. On D(2) dopamine receptor [1], the EC50 stood at 1400 nM. The Emax at D(2) dopamine receptor [2] came out at 38%.

Regarding `Nc1nc(NCCc2ccc(Oc3nc(Cl)nc(N4CCOCC4)n3)cc2)nc2nc(-c3ccco3)nn12`, at Adenosine receptor A2a (read-out: IC50), the IC50 was determined as 135 nM. Moreover, the IC50 at Adenosine receptor A2a (read-out: pIC50 (converted)) was 135 nM. At D(2) dopamine receptor [1], the EC50 is > 100000 nM and the pEC50 was < 4.

As to `CCCN(CCCCCCNc1nc(N)n2nc(-c3ccco3)nc2n1)CCc1cccc2c1CC(=O)N2`, the IC50 on Adenosine receptor A2a (read-out: IC50) and on Adenosine receptor A2a (read-out: pIC50 (converted)) was 1780 nM throughout. This compound also gave an EC50 at D(2) dopamine receptor [1] of 38 nM. This compound gave an Emax at D(2) dopamine receptor [2] of 77%.

As to `CCCN(CCCNC(=O)COc1ccc(CCNc2nc(N)n3nc(-c4ccco4)nc3n2)cc1)CCc1cccc2c1CC(=O)N2`, the IC50 was 63 nM at Adenosine receptor A2a (read-out: IC50) and 63.1 nM on Adenosine receptor A2a (read-out: pIC50 (converted)). Moreover, on D(2) dopamine receptor [1], the EC50 was 148 nM. Also, on D(2) dopamine receptor [2], the Emax was 88%.

On to `CC(C)(C)OC(=O)NC1CCN(CCc2cccc3c2CC(=O)N3)CC1`, for which, on D(2) dopamine receptor [1], the EC50 was > 100000 nM and the pEC50 is listed as < 4.

Consider `CC(C)(C)OC(=O)N1CCCN(CCc2cccc3c2CC(=O)N3)CC1`, for which, at D(2) dopamine receptor [1], the EC50 was > 100000 nM and the pEC50 is < 4.

For `CCCN(CCCNc1nc(Oc2ccc(CCNc3nc(N)n4nc(-c5ccco5)nc4n3)cc2)nc(N2CCOCC2)n1)CCc1cccc2c1CC(=O)N2.O=CO`, the IC50 at Adenosine receptor A2a (read-out: IC50) and at Adenosine receptor A2a (read-out: pIC50 (converted)) was 120 nM throughout. It took 311 nM to reach a half-maximal effect on D(2) dopamine receptor [1] (EC50). Moreover, on D(2) dopamine receptor [2], the Emax came out at 65%. In addition, the fraction unbound at 4 h, 5 µM was 0.0222 in data set [3] and 0.0061 in data set [4]. The Kbb in data set [5] came to 3.64.

With `CCCN(CCCNc1nc(N)n2nc(-c3ccco3)nc2n1)CCc1cccc2c1CC(=O)N2`, the IC50 on Adenosine receptor A2a (read-out: IC50) and on Adenosine receptor A2a (read-out: pIC50 (converted)) was 912 nM in each case. The same compound showed an EC50 on D(2) dopamine receptor [1] of 88 nM. For the same compound, the Emax at D(2) dopamine receptor [2] is 89%. The fraction unbound at 4 h, 5 µM in data set [3] was determined as 0.198; in data set [4] it was 0.153. In addition, the Kbb in data set [5] is recorded as 1.29.

Consider `Nc1nc(NCCc2ccc(O)cc2)nc2nc(-c3ccco3)nn12` [ZM-241385], for which, at D(2) dopamine receptor [1], the EC50 was > 100000 nM and the pEC50 is recorded as < 4. Further, in data set [3], the fraction unbound at 4 h, 5 µM turned out to be 0.0647. The fraction unbound at 4 h, 5 µM in data set [4] was found to be 0.0849. The Kbb in data set [5] worked out at 0.76.

For `CCCN(CCc1cccc2c1CC(=O)N2)c1nc(N)n2nc(-c3ccco3)nc2n1`, the IC50 at Adenosine receptor A2a (read-out: IC50) was 32 nM; at Adenosine receptor A2a (read-out: pIC50 (converted)), 32.4 nM. For the same compound, on D(2) dopamine receptor [1], the EC50 was > 100000 nM. Moreover, on D(2) dopamine receptor [1], the negative-log EC50 (pEC50) is recorded as < 4.

Turning to `Nc1nc(NC2CCN(CCc3cccc4c3CC(=O)N4)CC2)nc2nc(-c3ccco3)nn12`, the IC50 at Adenosine receptor A2a (read-out: IC50) amounted to 1510 nM. The IC50 on Adenosine receptor A2a (read-out: pIC50 (converted)) was 1510 nM. Also, on D(2) dopamine receptor [1], the EC50 is > 100000 nM and the pEC50 is on record as < 4.

In the case of `CCCN(CCCNC(=O)CCCNC(=O)CCCOc1ccc(CCNc2nc(N)n3nc(-c4ccco4)nc3n2)cc1)CCc1cccc2c1CC(=O)N2`, the IC50 at Adenosine receptor A2a (read-out: IC50) and on Adenosine receptor A2a (read-out: pIC50 (converted)) was 110 nM in each case. This compound had an EC50 at D(2) dopamine receptor [1] of 785 nM. The same compound yielded an Emax on D(2) dopamine receptor [2] of 68%.

For `CCCN1CCC[C@@H]2Cc3nc(N)ncc3C[C@H]21` [QUINELORANE], on D(2) dopamine receptor [1], the pEC50 is reported as 7.35.

For `Nc1nc(N2CCN(CCc3cccc4c3CC(=O)N4)CC2)nc2nc(-c3ccco3)nn12`, the results for the IC50 at Adenosine receptor A2a (read-out: IC50) and at Adenosine receptor A2a (read-out: pIC50 (converted)) were 59 nM and 58.9 nM, respectively. Further, the EC50 at D(2) dopamine receptor [1] was > 100000 nM. In addition, the pEC50 at D(2) dopamine receptor [1] is < 4. Moreover, the fraction unbound at 4 h, 5 µM in data set [3] was determined as 0.0605; in data set [4] it was 0.0563. Moreover, in data set [5], the Kbb was 1.07.

In the case of `CCCN(CCCNC(=O)CCCCCCCCCCCNC(=O)OC(C)(C)C)CCc1cccc2c1CC(=O)N2`, the IC50 at Adenosine receptor A2a (read-out: IC50) was > 100000 nM. The same compound gave an EC50 at D(2) dopamine receptor [1] of 114 nM. The same compound returned an Emax on D(2) dopamine receptor [2] of 66%.

With `CCCN(CCCNC(=O)CCCC(=O)Oc1ccc(CCNc2nc(N)n3nc(-c4ccco4)nc3n2)cc1)CCc1cccc2c1CC(=O)N2`, the IC50 on Adenosine receptor A2a (read-out: IC50) was 35 nM; on Adenosine receptor A2a (read-out: pIC50 (converted)), 35.5 nM. For the same compound, the EC50 on D(2) dopamine receptor [1] was determined as 484 nM. The compound also had an Emax on D(2) dopamine receptor [2] of 79%.
